Shown are actives, neighbours in structure and some others; about 1.9% of the full set was active somewhere.
MsrA act: activates bovine MsrA enzyme. purified bovine MsrA, absorbance read-out. activation, % at 10.6 µM. hit rate 0.3% among 360,000; in the data active = activation above about 7.5%;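 also: 0% = vehicle and 100% = reference activator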
aDG glyco up: increases alpha dystroglycan glycosylation | Pro5-aDG cells, alpha-DG glycosylation AlphaScreen (IIH6); 0% Pro5, 100% B10-LARGE cell signal | activation, % at 10 µM | hit rate 0.22% among 360,000 | AID 624168;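 active = activation of at least 8% versus controls, or a plate z-score of at least 8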;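 also: Pro5 are CHO cells carrying HIG-tagged alpha-DG that lacks glycosylation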
N-glyco inh: N-linked glycosylation inhibition; hit rate 0.23% among 360,000; reporter increase, % at 12.5 µM; D54 ERlucT glycosylation luciferase reporter, 24 h; percent of 100 nM tunicamycin response;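 active = mean luciferase reporter signal, scaled so untreated is 0 and the glycosylation-blocking control 100, at or above a set limit in every replicate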;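 also: luciferase carries N-glycosylation sites so blocking glycosylation raises the light; 0% = median of neutral control wells and 100% = median of 100 nM tunicamycin wells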
MsrA inh: bovine MsrA inhibition. hit rate 0.75% among 360,000. inhibition, % at 15.5 µM. purified bovine MsrA, absorbance read-out;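 also: 0% = vehicle wells with enzyme and 100% = reference inhibitor wells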
Vif inh: blocks HIV Vif function | hit rate 0.35% among 340,000 | AID 602346 | inhibition, % at 7.49 µM | HEK293T cells, Vif self-association by quenched fluorescence, imaging, 24 h; in the data active = inhibition above about 50%, passing the limit was not always enough
UCH37 inh: blocks the human deubiquitinase UCH37; Q9Y5K5; purified proteasome/UCH37, Ub-AMC cleavage fluorescence; inhibition, % (no concentration beside the values); hit rate 0.33% among 330,000; AID 588478;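 active = mean inhibition over replicate wells above about 20%, limit read from the data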;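 also: 0% = compound-free wells with enzyme and 100% = wells lacking proteasome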
Target sequence (Q9Y5K5 whole entry, looked up): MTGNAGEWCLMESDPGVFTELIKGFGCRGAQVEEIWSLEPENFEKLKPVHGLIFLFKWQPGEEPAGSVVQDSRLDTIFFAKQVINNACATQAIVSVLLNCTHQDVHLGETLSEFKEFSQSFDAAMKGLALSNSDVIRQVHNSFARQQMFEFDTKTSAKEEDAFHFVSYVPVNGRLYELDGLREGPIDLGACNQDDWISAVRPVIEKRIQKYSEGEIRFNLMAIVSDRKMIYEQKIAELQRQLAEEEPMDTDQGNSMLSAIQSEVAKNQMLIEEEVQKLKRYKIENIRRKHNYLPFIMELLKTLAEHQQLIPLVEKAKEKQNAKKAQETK
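assay system = human UCH37 enzyme supplied as purified proteasome complex | amount = proteasome at 0.15 nM in the dispensed enzyme solution | schedule = 30 min compound-proteasome preincubation then 25 min substrate reaction, room temperature | measured by = fluorescence, ex 355 nm, em 460 nm | benchmarks = no-proteasome wells (full inhibition) and compound-free wells (no inhibition)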
aDG glyco conf: alpha-DG glycosylation activation, confirmation | shares compounds with aDG glyco up | Pro5-aDG cells, IIH6 AlphaLISA; scaled to LARGE-overexpressing B10 cells as 100% | activation, % at 10 µM (by protocol) | hit rate 17% among 600 | AID 651671;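 active = activation of at least 7% in one or more replicates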;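 also: cells exposed to compound for two days before detection; 0% = DMSO-treated Pro5 cells and 100% = DMSO-treated B10-LARGE cells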
MsrA inh confirm: confirmation of bovine MsrA inhibitors. AID 651822. purified bovine MsrA, absorbance read-out. shares compounds with MsrA inh. inhibition, % at 15.5 µM. hit rate 41% among 2,300;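 also: coupled to thioredoxin reductase with NADPH and selenocystamine and DMSO as substrate; 0% = vehicle only and 100% = full effect of reference inhibitor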
Active calls of the source: *; . = not tested or not shown. Rule as the data show it, unless noted: active = inhibition above about 4.5%; inactive = the rest.

SMILES	MsrA act	aDG glyco up	N-glyco inh	MsrA inh	Vif inh	UCH37 inh	aDG glyco conf	MsrA inh confirm
CS(=O)(=O)N(CC(=O)NN=Cc1ccccc1C(=O)O)c1cccc(Cl)c1Cl	.	.	.	.	.	3	.	.
COc1ccc2cc(C=NNC(=O)c3ccc(CN(c4ccc(C)c(C)c4)S(C)(=O)=O)cc3)c(Cl)nc2c1	.	.	.	.	.	-26	.	.
COc1ccc(CCNC(=O)c2cc3c(=O)n4ccccc4nc3n(CCN3CCOCC3)c2=N)cc1	-3	8.1*	-4	3	-9	-44	1	.
O=C(N/N=C\c1ccc[nH]1)c1cncc(Br)c1	-1	0	0	5.1*	5	.	.	4.6*
Cc1ccc(S(=O)(=O)N=c2sccn2C)cc1	.	.	.	.	.	1	.	.
Cc1ccccc1-c1nc2ccccc2c(=O)n1N=Cc1ccccc1[N+](=O)[O-]	.	.	.	.	.	3	.	.
Cc1ccc(C2OC(=O)c3ccccc32)cc1 (configuration not stated)	-4	0	-1	0	4	6	.	.
O=C(Nc1nc2cc3c(cc2s1)OCCO3)c1ccco1	-11	0	-23	4.7*	0	.	.	4.7*
O=C(Nc1ccc(C(=O)O)cc1)/C(=C\C=C\c1ccccc1)NC(=O)c1cccc(Br)c1	-4	0	-1	5.2*	-2	15	.	4.6*
NC(=O)Cc1nc(-c2ccc([N+](=O)[O-])cc2)cs1	-4	1	1	5.0*	-3	10	.	1
Clc1cccc(-c2nc3c4ccccc4ccn3c2CC2CCCCC2)c1	-3	11*	0	0	.	.	2	.
Cc1ccc(C(C)C)cc1OCC(=O)Nc1nnc(C2CC2)s1	-3	0	-9	0	-14	-1	.	.
CS(=O)(=O)c1ccc2nc(NC(=O)c3ccco3)sc2c1	0	0	-10	5.7*	-6	15	.	4.7*
O=C(O)CCSc1ccc([N+](=O)[O-])cc1[N+](=O)[O-]	-12	1	4	5.4*	4	.	.	3
O=C(Cn1cnc2ccccc21)NN=Cc1ccco1	.	.	.	.	.	0	.	.
CCOC(=O)C1=C(C)NC(C)=C(C(=O)OCC)C1C	-11	0	-2	0	19	-62	.	.
O=c1oc2ccccc2cc1-c1cn2cccnc2n1	1	0	-12	5.8*	-5	-212	.	5.0*
O=C(c1ccccc1)c1ccc(O)cc1O	-6	0	1	5.6*	0	10	.	3
COC(=O)[C@]12CCCCC=C1N(Cc1cccc3ccccc13)C(=O)[C@H](CC(=O)NCCC(C)C)C2	-6	5.6*	.	1	.	.	-1	.
O=C(NNC(=O)c1ccc[nH]1)Nc1cccc(C(F)(F)F)c1	-2	0	1	1	-3	2	.	.
CC(=NNc1nc(-c2ccccc2)cs1)c1cccs1	.	.	.	.	.	1	.	.
Fc1cccc(Nc2nc3ccccc3n3nnnc23)c1	-7	0	2	3	7	-27	.	.
O=C(Nc1ccccc1Cl)C1C(c2ccccc2)C1(Cl)Cl (configuration not stated)	-13	6.2*	-1	0	-5	1	0	.
Cc1ccc(NC(=O)c2ccc([N+](=O)[O-])s2)cc1S(=O)(=O)N1CCOCC1	3	9.0*	-17	3	-6	1	6.1*	.
CC(C)(C)c1ccc(-c2cc(N)n[nH]2)cc1	-10	9.7*	-2	0	-3	2	0	.
SMILES	MsrA act	aDG glyco up	N-glyco inh	MsrA inh	Vif inh	UCH37 inh	aDG glyco conf	MsrA inh confirm
O=C1NC[C@H](Cc2ccccc2)N(C[C@@H]2CCCN2C[C@H](Cc2ccc(O)cc2)N2C[C@H](Cc3ccc(O)cc3)N(CCc3ccccc3)C(=O)C2=O)C1=O	-3	0	.	0	.	.	.	.
O=C(NN=Cc1sc(=O)n(Cc2ccc(Br)cc2)c1Cl)c1ccco1	.	.	.	.	.	0	.	.
Cc1cccc(C)c1NC(=O)c1ccc(-n2cncn2)nc1	-1	3.8*	1	1	.	2	-1	.
O=C1OC(c2ccc(Cl)cc2)=N/C1=C\C=C\c1ccco1	0	0	1	4.7*	-3	5	.	4
C=CCOc1c(Br)cc(C=NNC(N)=O)cc1OC	.	.	.	.	.	-3	.	.
COc1ccccc1NC(=O)Nc1nc(C(N)Cc2ccccc2)cs1 (configuration not stated)	-3	7.4*	-3	1	15	.	6.9*	.
CN(C)/C=N/c1nc2nccc(-c3cccs3)n2n1	-7	0	4	7.1*	-5	.	.	6.1*
Cc1nn(C)c(C)c1/C=C/C(=O)c1ccc(Cl)cc1Cl	-7	8.4*	-3	6.4*	-1	5	2	3
O=c1c(=Cc2ccccc2)sc2nnc(-c3cccs3)n12	.	.	.	.	.	3	.	.
CCOC(=O)C(C)C(C)=NNc1ccc([N+](=O)[O-])cc1[N+](=O)[O-] (configuration not stated)	.	.	.	.	.	8	.	.
CN1/C(=C\C(=O)c2ccco2)C(C)(C)c2ccccc21	0	4.3*	-3	2	-14	-20	0	.
O=C(Nc1cccc(C(=O)O)c1)/C(=C\c1ccc2c(c1)OCO2)NC(=O)c1ccc(Br)cc1	-19	0	1	6.1*	13	8	.	2
CCN(CC)c1ccc(C=NNC(=O)Nc2nonc2N)cc1	.	.	.	.	.	-19	.	.
Cc1cc(=O)[nH]c(NN=Cc2ccc(Br)s2)n1	.	.	.	.	.	10	.	.
N/C(=N\OC(=O)COc1ccc(Br)cc1Cl)c1ccccn1	-14	14*	-19	0	-6	2	0	.
CC(=NO)C(=O)NCCCNCCCN(C)C	.	.	.	.	.	0	.	.
C/C(=N/O)c1cc(C(C)(C)C)c(O)c(C(C)(C)C)c1	-7	0	.	12*	.	.	.	11*
COCCCNC(=O)c1cccs1	-1	0	1	1	-8	3	.	.
Cc1ccc(C)c(N2CCN(CCCNC(=O)Cn3cccc3C(=O)c3ccccc3)CC2)c1	1	10*	-6	0	33	1	3	.

From PubChem
